Experimental findings from ChEMBL document CHEMBL1123621, “Total synthesis and biological evaluation of structural analogues of compactin and dihydromevinolin” (J Med Chem, 1987) are described below.

Assay [1] addresses T1, 3-hydroxy-3-methylglutaryl-coenzyme A reductase (Rattus norvegicus, UniProt P51639).
T1 sequence (P51639 whole entry): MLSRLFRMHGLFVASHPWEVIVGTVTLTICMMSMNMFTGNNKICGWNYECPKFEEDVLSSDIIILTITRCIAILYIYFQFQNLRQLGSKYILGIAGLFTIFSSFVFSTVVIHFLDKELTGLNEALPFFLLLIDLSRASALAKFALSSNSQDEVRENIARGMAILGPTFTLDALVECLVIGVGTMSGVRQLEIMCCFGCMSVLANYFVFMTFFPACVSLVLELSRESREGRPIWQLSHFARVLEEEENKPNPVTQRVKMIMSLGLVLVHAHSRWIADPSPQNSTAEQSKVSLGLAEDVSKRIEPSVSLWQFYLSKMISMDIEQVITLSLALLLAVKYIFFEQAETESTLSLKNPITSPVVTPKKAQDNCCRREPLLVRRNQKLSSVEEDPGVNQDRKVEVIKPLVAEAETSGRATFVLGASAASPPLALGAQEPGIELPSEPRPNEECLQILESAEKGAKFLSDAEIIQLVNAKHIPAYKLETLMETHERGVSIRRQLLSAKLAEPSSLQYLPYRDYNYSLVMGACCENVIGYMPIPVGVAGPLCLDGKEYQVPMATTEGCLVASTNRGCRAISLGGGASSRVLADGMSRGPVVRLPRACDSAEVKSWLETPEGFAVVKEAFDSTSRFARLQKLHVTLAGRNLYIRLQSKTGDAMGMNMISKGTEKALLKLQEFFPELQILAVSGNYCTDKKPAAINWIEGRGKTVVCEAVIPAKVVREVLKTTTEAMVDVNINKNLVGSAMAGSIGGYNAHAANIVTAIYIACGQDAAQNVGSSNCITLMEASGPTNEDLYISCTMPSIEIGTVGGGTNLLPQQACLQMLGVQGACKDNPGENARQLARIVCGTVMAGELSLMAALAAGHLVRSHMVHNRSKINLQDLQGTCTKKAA
The assay can be described thus: Inhibition of HMG-CoA reductase in rat liver microsomes. The arrangement: species or system Microsome. The following applies: read-out: I50. The method in brief: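 Rat liver microsomes (0.068 mg protein) in 150 mM phosphate pH 6.8, 180 mM KCl, 16 mM EDTA, 9 mM DTT, 10.0 mM glucose 6-phosphate, 2.1 mM NADP, G6P dehydrogenase, 20 μM (R,S)-[3-14C]HMG-CoA. Lactones were preincubated 30 min at 37 °C for ring opening. Inhibitors were given in DMSO. Reaction stopped with KOH; initial mevalonate rate measured. Four concentrations over four log units, in duplicate; I50 extrapolated from %inhibition vs log concentration.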
On the technique in general: Microsomes from liver hold many membrane-bound enzymes, among them those of drug oxidation.

The target of assay [2] is T1, 3-hydroxy-3-methylglutaryl-coenzyme A reductase. The assay can be described thus: Binding affinity against HMG-CoA reductase in rat liver microsomes. The arrangement: species or system Microsome. The essentials:
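Rat liver microsomes (Edwards preparation, stored at -78 °C), 1.3 mg (0.068 mg protein) per 500 μL assay; 150 mM phosphate pH 6.8, 180 mM KCl, 16 mM Na2EDTA, 9 mM DTT, 10.0 mM glucose 6-phosphate, 2.1 mM NADP, 2 U G6P dehydrogenase, 20 μM (R,S)-[3-14C]HMG-CoA; lactones preincubated 30 min at 37 °C for ring opening; inhibitors in DMSO; KOH stop; four concentrations in duplicate; I50 extrapolated from %inhibition vs log concentration.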

Consider `CC[C@H](C)C(=O)O[C@@H]1CCC=C2C=C[C@@H](C)[C@@H](CC[C@@H]3C[C@@H](O)CC(=O)O3)[C@@H]21`, for which the IC50 in assay [1] was determined as 10000 nM. With `CC[C@H](C)C(=O)O[C@@H]1CCC=C2C=C[C@@H](C)[C@@H](CC[C@H]3C[C@@H](O)CC(=O)O3)[C@@H]21`, in assay [1], the IC50 amounted to 79000 nM. With `CC[C@H](C)C(=O)O[C@@H]1CCC=C2C=C[C@@H](C)[C@@H](COC(=O)C[C@@H](O)CC(=O)O)[C@@H]21`, the IC50 in assay [1] was greater than 25000 nM. On to `CC[C@H](C)C(=O)O[C@H]1C[C@@H](C)C[C@@H]2C=C[C@H](C)[C@H](/C=C/C(=O)C[C@@H](O)CC(=O)O)C12` (some centres not stated), for which, in assay [1], the IC50 worked out at 320 nM. Take `CC[C@H](C)C(=O)O[C@@H]1CCC=C2C=C[C@@H](C)[C@@H](COC(=O)C[C@H](O)CC(=O)O)[C@@H]21`: the IC50 in assay [1] amounted to 25000 nM.

With `CC[C@H](C)C(=O)O[C@H]1CCC=C2C=C[C@H](C)[C@H](/C=C/C(=O)C[C@@H](O)CC(=O)O)[C@H]21`, the IC50 in assay [1] worked out at 630 nM.

Consider `CC[C@H](C)C(=O)O[C@H]1CCC=C2C=C[C@H](C)[C@H](CC[C@H]3C[C@H](O)CC(=O)O3)C21` (some centres not stated), for which the IC50 in assay [1] turned out to be 2000 nM. On the same count and under the same terms, under `CC[C@H](C)C(=O)O[C@H]1C[C@@H](C)C[C@@H]2C=C[C@H](C)[C@H](CC[C@@H]3C[C@@H](O)CC(=O)O3)C12` (some centres not stated) stands 1.6 nM; under `CC[C@H](C)C(=O)O[C@H]1CCC=C2C=C[C@H](C)[C@H](CC[C@H]3C[C@@H](O)CC(=O)O3)C21` (some centres not stated), 2000 nM; under `CC[C@H](C)C(=O)O[C@H]1CCC=C2C=C[C@H](C)[C@H](CCC(=O)C[C@@H](O)CC(=O)O)[C@H]21`, 32 nM. For the molecule `CC[C@H](C)C(=O)O[C@H]1CCC=C2C=C[C@H](C)[C@H](COC(=O)C[C@H](O)CC(=O)O)[C@H]21`, the IC50 in assay [1] came to 5000 nM.

On to `CC[C@H](C)C(=O)O[C@H]1CCC=C2C=C[C@H](C)[C@H](CC[C@@H]3C[C@@H](O)CC(=O)O3)[C@H]21` [MEVASTATIN], for which, in assay [2], affinity was put at a Ki of 1.4 nM. Further, the IC50 in assay [1] was 13 nM. Regarding `CC[C@H](C)C(=O)O[C@H]1CCC=C2C=C[C@H](C)[C@H](CC[C@@H]3C[C@H](O)CC(=O)O3)C21` (some centres not stated), the IC50 in assay [1] amounted to 4000 nM. Consider `CC[C@H](C)C(=O)O[C@@H]1CCC=C2C=C[C@@H](C)[C@@H](COC(=O)CCCC(=O)O)[C@@H]21`, for which the IC50 in assay [1] was found to be 110000 nM. For `CC[C@H](C)C(=O)O[C@H]1CCC=C2C=C[C@H](C)[C@H](COC(=O)CCCC(=O)O)C21` (some centres not stated), in assay [1], the IC50 worked out at 7100 nM. On to `CC[C@H](C)C(=O)O[C@H]1CCC=C2C=C[C@H](C)[C@H](COC(=O)C[C@@H](O)CC(=O)O)[C@H]21`, for which the IC50 in assay [1] was found to be 630 nM.

The term Ki denotes the equilibrium dissociation constant of an inhibitor or competing ligand from its target. Low values mean higher affinity, high ones lower affinity.
